Test results published in ChEMBL document CHEMBL1221390, “Withaferin A, a cytotoxic steroid from Vassobia breviflora, induces apoptosis in human head and neck squamous cell carcinoma” (J Nat Prod, 2010).
Activity calls are given as the source filed them. The rule behind the calls is not given here.

Experiments:
[1] = Cytotoxicity against human UM-SCC2 cells after 72 hrs by MTS assay; format: functional, cell-based; details: UM-SCC2, 72 h
Outline: (§1)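 Seeded at 2×10³ cells/well, left 24 h, then exposed to serial dilutions in medium (from DMSO stock; vehicle controls <0.1% DMSO v/v) for 72 h. MTS added, 3 h at 37 °C, 5% CO₂, absorbance 490 nm. Viability expressed relative to medium-only control; IC50 read from viability–concentration curves. Triplicate; cisplatin positive control.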

[2] = molecular target: T1, Mitogen-activated protein kinase; ERK1/ERK2 (Homo sapiens) (UniProt P27361+P28482); experiment: Inhibition of ERK1/2 phosphorylation in human MDA1986 cells assessed as effect on total protein level at 0.1 to 5 uM after 24 hrs by Western blot analysis; format: cell-based
Outline: (§2)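 Increasing concentrations for 24 h. NP-40 lysates (with NaF and orthovanadate) cleared at 14,000 × g, equal protein separated by SDS-PAGE and blotted. Probed for phospho-Akt (Ser473), total Akt, phospho-ERK1/2 and total ERK; β-actin loading control. Primary antibody overnight at 4 °C, HRP secondary 1 h.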

[3] = molecular target: RAC-alpha serine/threonine-protein kinase (Homo sapiens) (UniProt P31749); experiment: Inhibition of Akt in human MDA1986 cells assessed as decrease in total protein level at 0.1 to 5 uM after 24 hrs by Western blot analysis; format: cell-based; outline: as §2
[4] = Induction of cell cycle arrest in human UM-SCC2 cells assessed as accumulation at G2/M phase at 3 uM after 24 hrs by flow cytometry; format: functional
Outline: (§3)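 Treated 24 h with 3.0 μM or DMSO vehicle. Cells trypsinized; 1×10⁶ washed in 0.9% NaCl and fixed 30 min at room temperature in cold 70% ethanol/0.9% NaCl. Stained with PI (50 μg/mL in PBS) 30 min, then DNase-free RNase (1 mg/mL) 30 min. Phase distribution (sub-G0, G0/G1, S, G2/M) by flow cytometry.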

[5] = system: JMAR; experiment: Induction of apoptosis in human JMAR cells assessed as induction of PRAP cleavage after 24 hrs by Western blot analysis; format: functional, cell-based
Outline: (§4)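 Cells exposed to increasing concentrations for 24 h, lysed in NP-40/Tris pH 7.5 buffer with protease inhibitors, NaF and orthovanadate. Equal protein run on SDS-PAGE, transferred to nitrocellulose. Probed overnight at 4 °C for uncleaved caspase 3 (pro-form) and uncleaved/cleaved PARP; HRP secondary 1 h at room temperature.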

[6] = molecular target: RAC-alpha serine/threonine-protein kinase (Homo sapiens) (UniProt P31749); experiment: Inhibition of Akt phosphorylation in human JHU011 cells after 24 hrs by Western blot analysis; format: cell-based; outline: as §2
[7] = system: MDA1986; experiment: Induction of apoptosis in human MDA1986 cells assessed as increase in non-viable necrotic cells at 5 uM after 24 hrs by FITC-conjugated annexin V and propidium iodide staining-based flow cytometry; format: functional, cell-based
Outline: (§5)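 Cells given 5.0 μM for 24 h, harvested, and co-stained at 1×10⁶ cells/mL with annexin V-FITC and PI. Annexin binding buffer added before flow cytometry. Annexin V only scored as early apoptosis, annexin V+PI as late apoptosis, PI only as necrosis. Triplicate; t-test.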

[8] = molecular target: RAC-alpha serine/threonine-protein kinase (Homo sapiens) (UniProt P31749); experiment: Inhibition of Akt in human MDA1986 cells assessed as highest required for enzyme activity after 24 hrs by Western blot analysis; format: cell-based; outline: as §2
[9] = Cytotoxicity against human JHU011 cells after 72 hrs by MTS assay; format: functional, cell-based; details: JHU011, 72 h; outline: as §1
[10] = Induction of cell cycle arrest in human JHU011 cells assessed as accumulation at G2/M phase at 3 uM after 24 hrs by flow cytometry; format: functional; outline: as §3
[11] = system: UM-SCC2; experiment: Induction of apoptosis in human UM-SCC2 cells assessed as increase in late apoptotic cells at 5 uM after 24 hrs by FITC-conjugated annexin V and propidium iodide staining-based flow cytometry; format: functional, cell-based; outline: as §5
[12] = Induction of cell cycle arrest in human JMAR cells assessed as accumulation at G2/M phase at 3 uM after 24 hrs by flow cytometry; format: functional; outline: as §3
[13] = Induction of cell cycle arrest in human JMAR cells assessed as accumulation at subG0 phase at 3 uM after 24 hrs by flow cytometry; format: functional; outline: as §3
[14] = system: JHU011; experiment: Induction of apoptosis in human JHU011 cells assessed as induction of PRAP cleavage after 24 hrs by Western blot analysis; format: functional, cell-based; outline: as §4
[15] = Induction of apoptosis in human JHU011 cells assessed as early apoptotic cells at 5 uM after 24 hrs by FITC-conjugated annexin V and propidium iodide staining-based flow cytometry; format: functional; outline: as §5
[16] = system: UM-SCC2; experiment: Induction of apoptosis in human UM-SCC2 cells assessed as decrease in procaspase-3 level at 1 to 6 uM after 24 hrs by Western blot analysis; format: functional, cell-based; outline: as §4
[17] = molecular target: T1, Mitogen-activated protein kinase; ERK1/ERK2 (Homo sapiens); experiment: Inhibition of ERK1/2 phosphorylation in human JMAR cells at 0.1 to 5 uM after 24 hrs by Western blot analysis; format: cell-based; outline: as §2
[18] = Cytotoxicity against human MDA1986 cells after 72 hrs by MTS assay; format: functional, cell-based; details: MDA1986, 72 h
Outline: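 Cells seeded at 2×10³ per well, grown 24 h, then given serial concentrations (DMSO stock diluted in medium; vehicle controls <0.1% v/v DMSO) for 72 h. MTS added, 3 h at 37 °C, 5% CO₂, absorbance at 490 nm. Viability as fraction of medium-only control; IC50 from viability–concentration curves; triplicate, means of three independent experiments. Cisplatin positive control.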

[19] = molecular target: T1, Mitogen-activated protein kinase; ERK1/ERK2 (Homo sapiens); experiment: Inhibition of ERK1/2 phosphorylation in human JHU011 cells at 0.1 to 5 uM after 24 hrs by Western blot analysis; format: cell-based; outline: as §2
[20] = molecular target: RAC-alpha serine/threonine-protein kinase (Homo sapiens) (UniProt P31749); experiment: Inhibition of Akt in human JHU011 cells assessed as decrease in total protein level at 0.1 to 5 uM after 24 hrs by Western blot analysis; format: cell-based; outline: as §2
[21] = molecular target: T1, Mitogen-activated protein kinase; ERK1/ERK2 (Homo sapiens); experiment: Inhibition of ERK1/2 phosphorylation in human UM-SCC2 cells assessed as effect on total protein level at 0.1 to 5 uM after 24 hrs by Western blot analysis; format: cell-based; outline: as §2
[22] = system: JHU011; experiment: Induction of apoptosis in human JHU011 cells assessed as increase in non-viable necrotic cells at 5 uM after 24 hrs by FITC-conjugated annexin V and propidium iodide staining-based flow cytometry; format: functional, cell-based; outline: as §5
[23] = molecular target: T1, Mitogen-activated protein kinase; ERK1/ERK2 (Homo sapiens); experiment: Inhibition of ERK1/2 phosphorylation in human UM-SCC2 cells at 0.1 to 5 uM after 24 hrs by Western blot analysis; format: cell-based; outline: as §2

T1 sequence (P27361 whole entry, looked up): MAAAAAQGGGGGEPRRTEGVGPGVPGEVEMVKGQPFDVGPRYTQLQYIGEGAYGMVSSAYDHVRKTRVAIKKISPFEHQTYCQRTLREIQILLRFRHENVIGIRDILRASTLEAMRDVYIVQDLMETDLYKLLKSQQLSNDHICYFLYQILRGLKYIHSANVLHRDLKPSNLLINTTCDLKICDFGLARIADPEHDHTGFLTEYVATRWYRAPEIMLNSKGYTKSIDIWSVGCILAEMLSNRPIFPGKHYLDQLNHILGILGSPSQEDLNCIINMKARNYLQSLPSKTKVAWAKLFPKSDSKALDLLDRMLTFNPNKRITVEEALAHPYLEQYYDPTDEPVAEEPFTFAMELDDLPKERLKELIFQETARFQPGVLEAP
T1 sequence (P28482 whole entry, looked up): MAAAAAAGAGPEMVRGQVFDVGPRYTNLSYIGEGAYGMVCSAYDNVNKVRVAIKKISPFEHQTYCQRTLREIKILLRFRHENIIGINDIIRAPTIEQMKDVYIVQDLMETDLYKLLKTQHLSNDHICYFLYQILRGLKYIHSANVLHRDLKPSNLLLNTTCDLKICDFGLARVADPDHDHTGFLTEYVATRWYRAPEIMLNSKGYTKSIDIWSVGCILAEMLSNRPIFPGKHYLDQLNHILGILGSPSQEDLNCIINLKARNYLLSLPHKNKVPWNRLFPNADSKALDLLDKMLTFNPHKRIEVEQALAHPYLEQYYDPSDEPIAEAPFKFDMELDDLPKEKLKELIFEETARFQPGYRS
Sequence of RAC-alpha serine/threonine-protein kinase (Homo sapiens) (P31749 whole entry): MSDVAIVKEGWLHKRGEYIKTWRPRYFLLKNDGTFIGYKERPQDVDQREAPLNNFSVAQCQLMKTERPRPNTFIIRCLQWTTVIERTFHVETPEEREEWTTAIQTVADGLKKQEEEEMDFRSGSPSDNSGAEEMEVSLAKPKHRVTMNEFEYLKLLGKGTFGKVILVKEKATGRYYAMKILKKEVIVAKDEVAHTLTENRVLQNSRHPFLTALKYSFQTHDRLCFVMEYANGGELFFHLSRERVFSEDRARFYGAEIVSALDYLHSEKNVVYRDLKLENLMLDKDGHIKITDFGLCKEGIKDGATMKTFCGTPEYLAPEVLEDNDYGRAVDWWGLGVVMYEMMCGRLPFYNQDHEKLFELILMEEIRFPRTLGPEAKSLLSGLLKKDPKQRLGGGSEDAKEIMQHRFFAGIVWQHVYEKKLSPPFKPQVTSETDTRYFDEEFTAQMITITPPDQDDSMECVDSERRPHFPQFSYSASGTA

## CC1=C(CO)C(=O)O[C@@H]([C@@H](C)[C@H]2CC[C@H]3[C@@H]4C[C@H]5O[C@]56[C@@H](O)C=CC(=O)[C@]6(C)[C@H]4CC[C@]23C)C1 [WITHAFERIN A]
[1]
  IC50: 500 nM
[2]
  inhibition: inactive
[3]
  inhibition: Active
[4]
  Activity: 36%
[5]
  Activity: Dose-dependent effect
[6]
  inhibition: Dose-dependent effect
[7]
  Activity: inactive
[8]
  Activity: 2.5 µM
[9]
  IC50: 2200 nM
[10]
  Activity: 34%
[11]
  Activity: Active
[12]
  Activity: 42%
[13]
  Activity: 12%
[14]
  Activity: Dose-dependent effect
[15]
  Activity: 14.8%
[16]
  Activity: Active
[17]
  inhibition: inactive
[18]
  IC50: 800 nM
[19]
  inhibition: inactive
[20]
  inhibition: Active
[21]
  inhibition: inactive
[22]
  Activity: inactive
[23]
  inhibition: Active
